B1: Osa-1-4 twister ribozyme (parent)
chain: CCGCCUAACACUGCCAAUGCCGGUCCCAAGCCCGGAUAAAAGUGGAGGGGGCGG

The data set covers variants of B1. Nature of the data set: self-cleavage, relative activity (ratio to wild type); higher = more cleavage; co-transcriptional. Put shortly: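 A DNA template for a 54-nucleotide Oryza sativa twister ribozyme was synthesised with 97 % wild-type base and 1 % of each other base at the 48 positions downstream of the cleavage site. It was transcribed in vitro for 2 h at 37 °C, allowing co-transcriptional self-cleavage, then reverse-transcribed with a template-switching oligonucleotide, PCR-amplified and deep-sequenced. Cleavage status was scored from reads with or without upstream sequence. Relative activity is fraction cleaved normalised to wild type.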
Consider G54U U12C, for which the self-cleavage was determined as 0.67. The figure for G54U U12G is 0.4; for G54U U12A it is 0.62; for G54U U43C it is 0.7. As for G54U U43A, the self-cleavage amounted to 0.84.

Consider G54U U43G, for which the self-cleavage worked out at 0.7.

On to G54C U12C, for which the self-cleavage came to 0.57. As to G54C U12G, the self-cleavage came out at 0.32.

For G54C U43A, the self-cleavage was 0.86.

Turning to G54C U43C, the self-cleavage is 0.6.

As for G54C U43G, the self-cleavage was determined as 0.76. The figure for G54C U18C is 0.91; for G54C U18G it is 0.77. As to G54C U18A, the self-cleavage came out at 0.85.

G54U U37C: the self-cleavage is 1.02. For G54U U37A, the self-cleavage worked out at 0.73. Turning to G54U U37G, the self-cleavage was 0.98. In the case of G54C U37G, the self-cleavage worked out at 1.03. Take G54C U37C: the self-cleavage came to 1.02. On to G54C U37A, for which the self-cleavage was found to be 0.71. For G54C U24C the value was 0.11; for G54C U24G, 0.02. For G54C U24A the value was 0.07; for G54U U24C, 0.23; for G54U U24A, 0.34. The figure for G54U U24G is 0.04.

Consider G54U, for which the self-cleavage was determined as 1. For G54U U18G the value was 0.73; for G54U U18A, 0.9; for G54U U18C, 0.95.

These data come from the RNAGym collection of RNA variant scans (doi:10.1002/anie.201605470).
